What was measured:
[1] = test system: Human immunodeficiency virus 1; assay: Antiviral activity against HIV-1 3B infected in human HeLa-CD4-LTR-beta-gal cells assessed as inhibition of viral replication by SpectraMax GEMINI-XS plate reader analysis; format: functional, organism-based; conditions: Human immunodeficiency virus 1, 3B
Outline: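 HeLa-CD4-LTR-β-gal cells kept in DMEM, 10% serum, 0.5 mg/mL G418; seeded 10000 cells/well the day before. Drug 3-fold serially diluted over six points on cells (top 50 μM), then fresh medium or concentrated HIV-1(IIIB) supernatant added.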

[2] = target: T1, Human immunodeficiency virus type 1 integrase (Human immunodeficiency virus 1, UniProt Q7ZJM1)
[3] = target: Human immunodeficiency virus type 1 reverse transcriptase (Human immunodeficiency virus 1) (UniProt Q72547); assay: Inhibition of RNase H function of HIV1 reverse transcriptase using DNA/RNA hybrid as substrate at 10 uM by fluorescence spectrometer analysis
Outline: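 RNase H activity of HIV-1 RT was measured with an RNA/DNA hybrid substrate at 250 nM final, with 150–800 ng RT, in 50 mM Tris-HCl pH 8.0, 60 mM KCl, 10 mM MgCl2 and 1% DMSO, against DMSO-only wells. Fluorescence (ex 485/em 520 nm) was read each minute over 10 min at 37 °C. Percent inhibition at 10 μM = 100(v0−vi)/v0 from initial rates, run in triplicate.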

[4] = target: Human immunodeficiency virus type 1 reverse transcriptase (Human immunodeficiency virus 1, UniProt Q72547); assay: Inhibition of RNase H function of HIV1 reverse transcriptase using DNA/RNA hybrid as substrate by fluorescence spectrometer analysis
HeLa = assay: Cytotoxicity against human HeLa-CD4-LTR-beta-gal cells after 24 hrs by ATPlite reagent based luminescence analysis; format: cell-based
[5] = Selectivity index, ratio of CC50 for human HeLa-CD4-LTR-beta-gal cells to EC50 for HIV-1 3B infected in human HeLa-CD4-LTR-beta-gal cells; format: toxicity; conditions: read-out: Ratio CC50/EC50
[6] = target: T1, Human immunodeficiency virus type 1 integrase; remark: listed apart in the source

T1 sequence (Q7ZJM1 whole entry): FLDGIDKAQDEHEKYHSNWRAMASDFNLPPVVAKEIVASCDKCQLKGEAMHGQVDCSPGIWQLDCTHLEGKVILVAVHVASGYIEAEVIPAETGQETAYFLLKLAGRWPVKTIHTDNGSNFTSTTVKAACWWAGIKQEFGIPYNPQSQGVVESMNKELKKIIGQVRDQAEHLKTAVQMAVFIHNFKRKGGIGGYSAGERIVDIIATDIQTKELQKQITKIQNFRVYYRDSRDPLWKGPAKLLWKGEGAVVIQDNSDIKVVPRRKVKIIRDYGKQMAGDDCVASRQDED

| Structure (SMILES) | EC50 [1] [µM] | IC50 [2] [µM] | inhibition [3] [%] | IC50 [4] [µM] | CC50 (HeLa) [µM] | selectivity ratio [5] | IC50 [6] [µM] |
| --- | --- | --- | --- | --- | --- | --- | --- |
| O=C(O)/C(O)=C/C(=O)c1cn(Cc2cc(F)ccc2F)c2ccccc2c1=O | > 50 | 3.2 | 37 | > 50 |  |  |  |
| O=C(O)/C(O)=C/C(=O)c1cn(Cc2ccccc2F)c2cc(Cl)ccc2c1=O | 17 |  |  | 22.6 | > 50 | > 2.9 |  |
| O=C(O)/C(O)=C/C(=O)c1cn(Cc2ccccc2F)c2ccccc2c1=O | 2.6 | 0.016 | 45.1 | > 50 | > 50 | > 19.2 | 1.2 |
| CCOC(=O)/C(O)=C/C(=O)c1cn(Cc2ccc(Cl)cc2Cl)c2ccccc2c1=O | > 50 | > 111 | 51 | > 50 |  |  |  |
| CCOC(=O)/C(O)=C/C(=O)c1cn(Cc2cccc(Cl)c2F)c2ccccc2c1=O | 10 | 1.08 | 21 |  | > 50 | > 5 | 1.08 |
| O=C(O)/C(O)=C/C(=O)c1cn(Cc2ccc(O)cc2)c2ccccc2c1=O | > 50 | 0.45 |  | 9.5 |  |  | > 37 |
| O=C(O)/C(O)=C/C(=O)c1cn(Cc2ccc(F)c(F)c2)c2ccccc2c1=O | 16.2 | 0.11 | 44 | > 50 | > 50 | > 3.1 |  |
| CCOC(=O)/C(O)=C/C(=O)c1cn(Cc2ccc(C)cc2C)c2ccccc2c1=O | > 50 | > 111 | 33 | > 50 |  |  |  |
| CCOC(=O)/C(O)=C/C(=O)c1cn(Cc2ccccc2F)c2ccccc2c1=O | 1.5 | 0.28 | 2.8 |  | > 50 | > 33.4 | 125 |
| CCOC(=O)/C(O)=C/C(=O)c1cn(Cc2ccccc2)c2ccccc2c1=O | 1 | 0.7 | -3.3 |  | > 50 | > 50 | > 1000 |
| O=C(O)/C(O)=C/C(=O)c1cn(Cc2ccc(F)cc2F)c2ccccc2c1=O | 13.8 | 0.01 |  | 35.9 | > 50 | > 3.6 |  |
| O=C(O)/C(O)=C/C(=O)c1cn(Cc2ccccc2F)c2c(Cl)cccc2c1=O | > 50 | 0.13 | 45 | > 50 |  |  | 20.5 |
| COc1ccccc1Cn1cc(C(=O)/C=C(\O)C(=O)O)c(=O)c2ccccc21 | 9.3 | 0.038 |  | 16.3 | > 50 | > 5.4 | > 4.1 |
| CCOC(=O)/C(O)=C/C(=O)c1cn(Cc2c(F)cccc2F)c2ccccc2c1=O | < 0.2 | 0.25 | 4.1 |  | > 50 | > 250 | > 12.3 |
| CCOC(=O)/C(O)=C/C(=O)c1cn(Cc2ccccc2OC)c2ccccc2c1=O [20, RDS-2163] | 2.6 | 1.4 | 11.4 |  | > 50 | > 19.2 | > 333 |
| O=C(O)/C(O)=C/C(=O)c1cn(Cc2ccc3ccccc3c2)c2ccccc2c1=O | 4.8 | < 0.45 | 40.7 |  | > 50 | > 10.4 | 18 |
| CCOC(=O)/C(O)=C/C(=O)c1cn(Cc2cccc(OC)c2)c2ccccc2c1=O | 8.5 | 16 | 4.9 |  | 44 | 5.2 | > 333 |

| Structure (SMILES) | EC50 [1] [µM] | IC50 [2] [µM] | inhibition [3] [%] | IC50 [4] [µM] | CC50 (HeLa) [µM] | selectivity ratio [5] | IC50 [6] [µM] |
| --- | --- | --- | --- | --- | --- | --- | --- |
| O=C(O)/C(O)=C/C(=O)c1cn(Cc2ccc([N+](=O)[O-])cc2)c2ccccc2c1=O | > 50 | 0.64 |  | 47 |  |  | 27 |
| O=C(O)/C(O)=C/C(=O)c1cn(Cc2c(F)cccc2F)c2ccccc2c1=O [RDS-1984] | 8.1 | 0.019 |  | 10.8 | > 50 | > 6.2 | 0.7 |
| O=C(O)/C(O)=C/C(=O)c1cn(Cc2cc(F)cc(F)c2)c2ccccc2c1=O | > 50 | 0.22 | 30 | > 50 |  |  |  |
| CCOC(=O)/C(O)=C/C(=O)c1cn(Cc2ccc(O)cc2)c2ccccc2c1=O | 30.9 | 1.4 | 26 |  | > 50 | > 1.6 | > 333 |
| Cc1cc(C)cc(Cn2cc(C(=O)/C=C(\O)C(=O)O)c(=O)c3ccccc32)c1 | > 50 | 0.05 |  | 37.8 |  |  |  |
| O=C(O)/C(O)=C/C(=O)c1cn(Cc2cccc(F)c2)c2ccccc2c1=O | 28.2 | 0.015 | 2.4 |  | > 50 | > 1.8 | 4.6 |
| CCOC(=O)/C(O)=C/C(=O)c1cn(Cc2cccc(F)c2)c2ccccc2c1=O [RDS-1624] | 1.7 | 4.9 | -9.4 |  | > 50 | > 29.4 | > 12.3 |
| CCOC(=O)/C(O)=C/C(=O)c1cn(Cc2ccc(F)c(Cl)c2)c2ccccc2c1=O | 17.4 | 3.1 | 18 |  | > 50 | > 2.9 | 266 |
| COc1ccc(Cn2cc(C(=O)/C=C(\O)C(=O)O)c(=O)c3ccccc32)cc1 | > 50 | 0.51 | 45.8 | > 50 |  |  | 28 |
| CCOC(=O)/C(O)=C/C(=O)c1cn(Cc2c(Cl)cccc2Cl)c2ccccc2c1=O | 30.2 | 32 | 55 | > 50 | > 50 | > 1.7 |  |
| CCOC(=O)/C(O)=C/C(=O)c1cn(Cc2ccc(F)c(F)c2)c2ccccc2c1=O | 9.8 | 5.5 | 24 |  | > 50 | > 5.1 |  |
| Cc1ccc(Cn2cc(C(=O)/C=C(\O)C(=O)O)c(=O)c3ccccc32)c(C)c1 | > 50 | 7 |  | 19.6 |  |  |  |
| O=C(O)/C(O)=C/C(=O)c1cn(Cc2c(Cl)cccc2Cl)c2ccccc2c1=O | > 50 | 0.27 | 86.3 | 10 |  |  |  |
| O=C(O)/C(O)=C/C(=O)c1cn(Cc2ccc(Cl)cc2)c2ccccc2c1=O | 0.87 | 0.54 | 56.2 | > 50 | > 50 | > 57.5 | 22 |
| O=C(O)/C(O)=C/C(=O)c1cn(Cc2cccc(Cl)c2F)c2ccccc2c1=O | 23.4 | 0.018 | 12 |  | > 50 | > 2.1 | 1.75 |
| O=C(O)/C(O)=C/C(=O)c1cn(Cc2ccc(Cl)cc2Cl)c2ccccc2c1=O | > 50 | 2.3 |  | 44.7 |  |  |  |

Source: ChEMBL document CHEMBL3580569, “N-Substituted Quinolinonyl Diketo Acid Derivatives as HIV Integrase Strand Transfer Inhibitors and Their Activity against RNase H Function of Reverse Transcriptase” (J Med Chem, 2015)
